Screening data from PubChem BioAssay.
mABHD4 FP – inhibitors of mouse ABHD4; Q8VD66; purified mABHD4, FP-Rh probe fluorescence polarization; inhibition, % at 8.92 µM; 370,000 compounds, 0.54% hits;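 active = inhibition exceeding the mean over every tested compound plus 3 SD, cut at about 30% in these data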;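 also: 0% = plate median of compound wells and 100% = S159A mutant with DMSO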
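Test system: mABHD4 protein | Buffer or medium: HEPES pH 7.0 buffer, 150 mM NaCl, 0.01% Pluronic F-127 | Probe or stimulus: FP-Rh fluorescent activity-based probe, added after compound pre-incubation | Timing: Pre-incubation 45 min, probe exposure 60 min, at 25 °C | Technique: Fluorescence polarization, excitation 525 nm, emission 598 nm, BODIPY TMR filters | Repeats: Single well per compound (singlicate)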
SIAE inh – blocks human sialic acid acetylesterase | Q9HAT2 | SIAE FP-Rh probe binding, fluorescence polarization | inhibition, % at 9.66 µM | 370,000 compounds, 0.69% hits | AID 1053197;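 active = inhibition above a cutoff: mean of compounds within the control limits plus 3 SD of those, cut at about 17% in these data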;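 also: 0% = plate median of compound wells and 100% = probe without SIAE protein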
Target sequence (Q9HAT2 whole entry, looked up): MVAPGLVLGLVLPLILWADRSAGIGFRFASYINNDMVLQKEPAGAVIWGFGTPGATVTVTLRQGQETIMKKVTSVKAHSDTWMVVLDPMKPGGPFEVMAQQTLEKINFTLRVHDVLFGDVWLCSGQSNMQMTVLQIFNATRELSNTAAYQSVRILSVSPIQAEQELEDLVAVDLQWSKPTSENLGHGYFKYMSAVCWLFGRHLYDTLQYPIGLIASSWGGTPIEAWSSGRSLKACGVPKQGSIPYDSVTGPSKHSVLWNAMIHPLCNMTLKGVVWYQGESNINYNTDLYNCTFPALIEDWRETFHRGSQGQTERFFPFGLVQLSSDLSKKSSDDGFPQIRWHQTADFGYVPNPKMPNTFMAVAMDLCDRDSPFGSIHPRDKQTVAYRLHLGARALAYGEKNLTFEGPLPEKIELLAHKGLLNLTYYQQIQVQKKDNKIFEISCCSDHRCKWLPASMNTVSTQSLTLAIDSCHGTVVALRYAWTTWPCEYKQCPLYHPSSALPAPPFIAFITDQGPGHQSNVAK
HTRA1 inhibitor – blocks human HTRA1 serine peptidase | Q92743 | recombinant HTRA1, FP-rhodamine activity-based probe, fluorescence polarization | inhibition, % at 5.96 µM | 340,000 compounds, 0.5% hits; in the data active = inhibition above about 36%;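 also: 0% = enzyme with DMSO and 100% = wells lacking enzyme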
PRMT1 FP inh – PRMT1 (human) inhibition, primary screen | inhibition, % at 2.79 µM | 370,000 compounds, 1.3% hits | recombinant PRMT1, activity-based probe fluorescence polarization;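 active = inhibition above about 21% made by adding two undisclosed values, limit read from the data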
GASC-1 inh – blocks human GASC-1 demethylase activity | Q9H3R0 | GST-JMJD2C(1-420) H3K9me3 demethylation, DELFIA europium | inhibition, % at 2.35 µM | 330,000 compounds, 0.069% hits | AID 2099;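 active = more than half of a compound's replicate wells show inhibition beyond 50%, single wells judged on their own value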;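 also: signal counts dimethyl H3K9 product captured on neutravidin plate; 0% = median of DMSO wells and 100% = 0.3 times that DMSO median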
PRMT1 inh conf – PRMT1 (human) inhibition, FP confirmation. 3,300 compounds, 42% hits. shares compounds with PRMT1 FP inh. inhibition, % at 2.79 µM. recombinant His-PRMT1, activity-based probe fluorescence polarization;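 active = mean inhibition across replicates above the hit cutoff derived for the earlier primary screen, cut at about 22% in these data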
Numbers without * were called inactive; . = no result given. Only some compounds are listed: those with a hit (about 2.4% of all), similar ones and a draw of the others.

SMILES | mABHD4 FP | SIAE inh | HTRA1 inhibitor | PRMT1 FP inh | GASC-1 inh | PRMT1 inh conf
CCCCCCCCN1C(=O)[C@@H](CC(=O)N2CCOCC2)C[C@@]2(C(=O)OC)C1=C[C@H](C1CCCC1)O[C@@H]2C | 0 | 7 | . | -1 | . | .
Cc1cc(C)nc(SCCN(C)C)n1 | 4 | 6 | 12 | 0 | -8 | .
NC(=O)c1ccc(SCC(=O)OCC(=O)NCc2cccs2)c([N+](=O)[O-])c1 | -6 | -17 | 6 | 45* | 2 | -4
COC(=O)c1ccc(-n2c(C)cc(C(=O)CSc3cccc[n+]3[O-])c2C)cc1 | 4 | -5 | -2 | 4 | 21 | .
Cc1ccc(NC(=O)CN2C(=O)N/C(=C/c3ccc(C)o3)C2=O)cc1 | 10 | 14 | 7 | 76* | 18 | 16
O=S(=O)(c1ccccc1)N1CCN(S(=O)(=O)N2CCCCCC2)CC1 | 2 | -4 | 7 | -2 | 5 | .
c1ccc(-c2c[nH]c3ccc(OCCN4CCOCC4)c(-c4ccccc4)c23)cc1 | 2 | 2 | . | 0 | . | .
S=C(Nc1ccccc1Cl)NC1CCN(Cc2ccccc2)CC1 | -3 | 9 | -1 | 25* | 3 | 11
O=C(CN1C(=O)C2C3C=CC(C3)C2C1=O)OCC(=O)c1ccc([N+](=O)[O-])cc1 (stereo not drawn) | 10 | 1 | 9 | 50* | 12 | 42*
COc1ccc(CCNC(=O)CSc2nc3[nH]c(=O)cc(O)c3s2)cc1 | 10 | 7 | -3 | 29* | 21 | 4
Cc1ccc(S(=O)(=O)CCC(=O)OCC(=O)c2cc(C)ccc2C)cc1 | 2 | 0 | -1 | 1 | -7 | .
C=CCn1c(=S)[nH]c2scc(-c3ccc(C)o3)c2c1=O | -6 | 6 | -4 | 28* | 8 | 16
Cc1ccc(-c2cc(-c3ccc(F)cc3)c(C#N)c(N)n2)o1 | 7 | -10 | 17 | 46* | -2 | 20
CC(=O)c1c(N2CCN(C(=O)c3ccco3)CC2)nc(=S)n(-c2ccccc2)c1C | -6 | -5 | 1 | 36* | -11 | 39*
C[C@H](O)[C@@H]1C(=O)N2CCc3c([nH]c4c(-c5ccccc5)cccc34)[C@@H]2C[C@@H]1N(C)CC1CCCCC1 | 20 | 2 | . | 4 | . | .
Cc1c(C(=O)Nc2ccc(F)cc2)cn2c(nc3ccccc32)c1C#N | 2 | -6 | 5 | -3 | 13 | .
O=C(O)c1ccc(-n2c(-c3cc(-c4ccco4)[nH]n3)n[nH]c2=S)cc1 | 25 | -4 | 5 | 49* | -12 | 13
CC(c1ccccc1)n1cc(C(=O)N2CCCN(Cc3ccccc3)CC2)nn1 (stereo not drawn) | -6 | 1 | . | -8 | . | .
Cc1ccc(-c2c3c(nc4sc(C(N)=O)c(N)c24)CCCC3)o1 | 18 | 3 | 5 | 32* | -1 | 3
Clc1ccc(-c2nc3ccc(Br)cn3c2Cc2ccsc2)cc1 | -7 | 4 | . | 4 | . | .
CCc1ccccc1N=C1S/C(=C/c2ccccc2OCC(=O)N2CCOCC2)C(=O)N1C | -10 | -1 | -35 | 1 | -7 | .
O=S(=O)(CC1NCCc2ccccc21)NCc1ccccc1 (stereo not drawn) | -3 | -4 | . | -4 | . | .
CC(=O)NNC(=S)NC(=O)c1cccc([N+](=O)[O-])c1 | -8 | -2 | -5 | 48* | 6 | 0
CCN1/C(=C/C(C)=C/c2sc3ccccc3[n+]2CC)Sc2ccccc21 | -123 | -238 | -241 | 98* | -2 | -8
COc1ccc(C(c2nnnn2C2CCCCC2)N2CCN(C/C=C/c3ccccc3)CC2)cc1 (stereo not drawn) | -6 | -1 | . | -6 | . | .
SMILES | mABHD4 FP | SIAE inh | HTRA1 inhibitor | PRMT1 FP inh | GASC-1 inh | PRMT1 inh conf
O=C(NC1=C(Nc2ccc(Cl)cc2)C(=O)c2ccccc2C1=O)c1ccccc1 | 16 | -11 | 19 | 0 | 4 | .
CC(C)(C)c1ccc(C(=O)CC(Sc2ccc(Cl)cc2)C(=O)O)cc1 (stereo not drawn) | 0 | 1 | -10 | 73* | -4 | 85*
C=CCC1(CC=C)CCCN1C(=O)c1ccc2oc(CCCC)nc2c1 | 6 | 2 | -15 | 4 | . | .
COc1ccc2ccccc2c1C(=O)/C=C\c1ccoc1 | 24 | 2 | -9 | 33* | -18 | 7
C=C(C)Cn1c(SCC(=O)N/N=C(\C)c2ccc([N+](=O)[O-])cc2)nnc1-c1ccc(Br)cc1 | -7 | -6 | . | -6 | . | .
Oc1c(C(Nc2cccc(C(F)(F)F)c2)c2cccnc2)ccc2cccnc12 (stereo not drawn) | -1 | 4 | 22 | -1 | 3 | .
Nc1cccnc1Sc1cccc(Cl)c1 | 8 | 0 | 3 | 31* | 15 | 4
O=C(NCCN1CCOCC1)c1ccccc1Cl | -1 | 13 | 1 | -8 | 6 | .
O=C(O)C1C2C=CC(O2)C1C(=O)NCc1ccccc1Br (stereo not drawn) | -11 | -2 | 4 | 30* | -2 | 2
COc1ccc(-n2c(COc3ccc(Cl)cc3Cl)n[nH]c2=S)cc1 | 0 | 2 | 0 | 27* | . | 9
COc1ccc(-n2c(SCC(=O)Nc3ccc(Oc4ccccc4)cc3)nnc2-c2cccnc2)cc1 | -3 | -2 | . | 4 | . | .
Cc1ccc(/C=C2\C(=O)Nc3ccccc32)o1 | 19 | -1 | 3 | 60* | 1 | 9
O=C(Nc1ccc(F)cc1)OCc1cn(Cc2c(F)cccc2F)nn1 | 3 | -2 | . | -1 | . | .
Cn1cc(/C=C2\SC(=O)NC2=S)c2ccccc21 | 9 | 4 | 16 | 28* | 2 | 5
CN(C)CCCNCC(=O)c1c(-c2ccccc2)n(C)c2ccccc12 | 15 | 3 | -7 | -3 | -17 | .
C=CCc1c(C)[nH]c(=S)c(C#N)c1C | 6 | -7 | -14 | 32* | 5 | 53*
C/C(N)=C(/C#N)C(=O)CSc1nc2ccc(C)cc2[nH]1 | 6 | 3 | 1 | 26* | -14 | 4
O=C(OCC#CCSc1nnc(-c2ccc(F)cc2)o1)c1ccc(F)cc1 | -11 | -1 | . | -6 | . | .
CC(=O)NC1=NC(=O)/C(=C/c2cn(C(C)=O)nc2-c2ccccc2)S1 | -21 | -8 | -4 | 31* | -27 | 27*
CCCn1c(N)c(N(CCOC)C(=O)c2cc(-c3ccco3)nc3ccccc23)c(=O)[nH]c1=O | 4 | 0 | 9 | 14 | -8 | .
CC(C)NC(=O)c1sc2nc3c(c(-c4cccs4)c2c1N)CN(C)CC3 | 7 | -2 | 9 | 39* | 0 | 8
Cc1c(O)nc(SCC(=O)Nc2nccs2)n(-c2ccccc2F)c1=O | 6 | 3 | 1 | 28* | 11 | 18
CCCC/C=C1/[C@@H](C(C)C)N(Cc2ccc3c(c2)OCO3)C2=N[C@H](c3ccccc3)CC(=O)N21 | -7 | -2 | . | -4 | . | .
CCOC(=O)Cc1nc(N2CCN(Cc3cccc4c3OCO4)CC2)c2c(C)c(C(=O)OCC)sc2n1 | -4 | 3 | . | -4 | . | .
